Assay results reported in ChEMBL document CHEMBL1124374, “Enkephalinase inhibitors. 1. 2,4-Dibenzylglutaric acid derivatives” (J Med Chem, 1989).
One block for each molecule: values may come before it. Calls of active or inactive are those of the source.

Experiments:
Neprilysin [1] = biological target: T1, Neprilysin (Rattus norvegicus, UniProt P07861); test: Inhibition of enkephalinase activity in synaptic membranes prepared from rat striatum; type: cell membranes
T1 sequence (P07861 whole entry): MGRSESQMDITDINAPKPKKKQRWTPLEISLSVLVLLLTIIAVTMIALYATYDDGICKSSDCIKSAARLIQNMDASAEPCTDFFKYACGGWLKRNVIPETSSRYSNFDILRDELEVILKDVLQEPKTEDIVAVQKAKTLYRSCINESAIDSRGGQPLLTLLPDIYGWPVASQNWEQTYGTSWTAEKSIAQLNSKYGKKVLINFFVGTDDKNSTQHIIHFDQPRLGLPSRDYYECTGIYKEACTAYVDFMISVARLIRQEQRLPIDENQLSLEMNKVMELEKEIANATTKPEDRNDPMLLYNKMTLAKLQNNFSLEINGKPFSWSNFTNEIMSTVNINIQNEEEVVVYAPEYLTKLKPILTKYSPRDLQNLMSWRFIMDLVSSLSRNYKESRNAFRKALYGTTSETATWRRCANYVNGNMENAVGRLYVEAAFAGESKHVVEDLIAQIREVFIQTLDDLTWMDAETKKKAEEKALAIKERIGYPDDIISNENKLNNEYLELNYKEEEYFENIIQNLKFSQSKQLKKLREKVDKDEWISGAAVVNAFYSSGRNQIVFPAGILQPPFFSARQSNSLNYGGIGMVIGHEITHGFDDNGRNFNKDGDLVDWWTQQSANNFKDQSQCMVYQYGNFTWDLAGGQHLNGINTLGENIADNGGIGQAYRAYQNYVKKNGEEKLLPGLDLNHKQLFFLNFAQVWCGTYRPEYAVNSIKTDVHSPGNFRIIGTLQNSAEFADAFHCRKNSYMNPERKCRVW

Neprilysin [2] = biological target: T2, Neprilysin (Oryctolagus cuniculus, UniProt P08049); test: (§1) Inhibition of enkephalinase activity in membranes prepared from rabbit
T2 sequence (P08049 whole entry): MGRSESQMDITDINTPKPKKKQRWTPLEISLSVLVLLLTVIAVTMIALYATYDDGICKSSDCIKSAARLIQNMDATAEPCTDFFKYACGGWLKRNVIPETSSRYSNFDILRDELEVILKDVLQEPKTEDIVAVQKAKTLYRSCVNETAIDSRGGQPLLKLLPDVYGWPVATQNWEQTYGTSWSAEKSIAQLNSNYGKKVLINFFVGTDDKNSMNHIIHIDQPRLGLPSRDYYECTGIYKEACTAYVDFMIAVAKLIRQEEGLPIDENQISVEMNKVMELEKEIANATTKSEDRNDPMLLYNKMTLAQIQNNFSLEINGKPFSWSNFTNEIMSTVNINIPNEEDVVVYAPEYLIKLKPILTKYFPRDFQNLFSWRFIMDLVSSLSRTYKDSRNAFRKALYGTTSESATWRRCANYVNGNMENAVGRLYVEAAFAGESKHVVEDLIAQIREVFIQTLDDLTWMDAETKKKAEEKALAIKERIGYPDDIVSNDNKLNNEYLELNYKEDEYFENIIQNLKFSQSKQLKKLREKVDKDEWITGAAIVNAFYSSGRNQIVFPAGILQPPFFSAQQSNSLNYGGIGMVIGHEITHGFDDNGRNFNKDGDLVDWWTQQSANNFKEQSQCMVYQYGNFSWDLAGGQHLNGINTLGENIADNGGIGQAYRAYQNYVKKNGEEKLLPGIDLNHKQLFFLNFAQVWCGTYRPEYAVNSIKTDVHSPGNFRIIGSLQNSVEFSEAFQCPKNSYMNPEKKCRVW

Mus musculus [3] = test: Tail-flick latency observed in CF-1 mice after the administration (30 mg/kg) followed by icv administration of DAEM ([D-Ala2,Met5]enkephalin); type: functional
Procedure, shortened: (§2)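 Male CF-1 mice (20–22 g) given test agent or vehicle sc, followed immediately by icv DAEM (1 μg) or vehicle. Tail-flick latency measured 30 min later, cutoff 10 s, n = 10.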

Mus musculus [4] = test: Hot-plate jump-latency activity in mouse 15 minutes after subcutaneous administration; type: functional; conditions: sc, 0.25 h, read-out: MED
Procedure, shortened: (§3)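 Male CF1 mice (18–23 g) dosed icv or sc; 15 min later placed singly on a copper hot plate held at 55 °C. Latency to jump recorded, cutoff 240 s. MED = minimum effective dose. ED200 = dose doubling jump latency.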

Neprilysin [5] = biological target: T2, Neprilysin; test: as §1; remark: listed apart in the source
Procedure, shortened: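 Rabbit protease 24.11 (15 ng protein) incubated 10 min at 37 °C with [Tyr-3H]Leu-enkephalin plus unlabeled Leu-enkephalin (1 μM final) in 50 mM Tris-HCl, pH 6.5. Stopped with TFA. Tyr-Gly-Gly product separated from substrate by C4 reverse-phase HPLC (isocratic, 0.09% TFA/acetonitrile). Fractions counted by scintillation.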

Mus musculus [6] = test: Doubling of hotplate jump-latency activity in mouse after intra cerebro ventricular administration of the compound; type: functional; procedure, shortened: as §3
Mus musculus [7] = test: Tail-flick latency observed in CF-1 mice after the administration (30 mg/kg) followed by icv administration of DAEM ([D-Ala2,Met5]enkephalin); IA is Inactive; type: functional, organism-based; procedure, shortened: as §2
Mus musculus [8] = test: Stretching activity in male CF-1 mice, after the intra peritoneal administration of acetic acid and subcutaneous administration of compound; type: functional
Procedure, shortened: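 Male CF-1 mice (18–22 g), twelve per dose of agent or vehicle, dosed sc 15 min before ip 3% aqueous acetic acid at 10 mL/kg. Five minutes after irritant, stretching episodes counted over 10 min. ED50 derived from these counts.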

Mus musculus [9] = test: Doubling of hotplate jump-latency activity in mouse after subcutaneous administration is determined; type: functional; procedure, shortened: as §3
Opioid receptor = test: Ability to displace tritium-labeled naloxone at opiate receptors, at 10 uM concentration
[10] = biological target: T3, Aminopeptidase N (Sus scrofa) (UniProt P15145); test: Inhibition of aminopeptidase; IA is inactive
T3 sequence (whole entry): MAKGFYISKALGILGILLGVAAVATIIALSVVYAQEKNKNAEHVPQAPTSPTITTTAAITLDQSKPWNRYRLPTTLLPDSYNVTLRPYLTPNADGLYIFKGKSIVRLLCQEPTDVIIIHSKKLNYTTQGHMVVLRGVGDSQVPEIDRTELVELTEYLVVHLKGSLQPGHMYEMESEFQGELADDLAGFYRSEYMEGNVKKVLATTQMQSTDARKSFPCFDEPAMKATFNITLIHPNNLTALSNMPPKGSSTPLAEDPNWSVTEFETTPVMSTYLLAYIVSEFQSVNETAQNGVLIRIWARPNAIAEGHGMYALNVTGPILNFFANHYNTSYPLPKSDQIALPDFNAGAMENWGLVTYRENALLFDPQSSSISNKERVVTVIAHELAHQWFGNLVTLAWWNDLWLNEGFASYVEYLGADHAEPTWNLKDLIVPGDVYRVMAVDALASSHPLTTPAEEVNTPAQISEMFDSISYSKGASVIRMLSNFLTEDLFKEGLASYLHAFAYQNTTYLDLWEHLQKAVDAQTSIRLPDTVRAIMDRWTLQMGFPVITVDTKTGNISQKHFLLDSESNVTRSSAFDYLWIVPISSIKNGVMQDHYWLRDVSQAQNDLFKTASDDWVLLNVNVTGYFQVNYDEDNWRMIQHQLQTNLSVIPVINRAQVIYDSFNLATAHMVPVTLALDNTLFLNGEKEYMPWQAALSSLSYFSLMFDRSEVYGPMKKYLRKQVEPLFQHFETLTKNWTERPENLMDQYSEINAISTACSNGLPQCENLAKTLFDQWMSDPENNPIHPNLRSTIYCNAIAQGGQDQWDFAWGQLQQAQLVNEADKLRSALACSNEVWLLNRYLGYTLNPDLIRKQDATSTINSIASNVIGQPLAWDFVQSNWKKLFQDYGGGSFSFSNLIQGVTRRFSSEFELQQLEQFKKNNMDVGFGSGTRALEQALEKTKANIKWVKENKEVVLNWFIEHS
Procedure, shortened: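 Kidney cortex membranes (75 μg protein) incubated 15 min at 37 °C in 50 mM Tris, pH 7.4, with 0.8 mM L-leucine p-nitroanilide (final). Reaction stopped with TCA, tubes centrifuged, p-nitroaniline read as OD at 410 nm.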

[11] = biological target: Mu-type opioid receptor (Mus musculus) (UniProt P42866); test: Ability to displace tritium-labeled naloxone at opioid receptor, at 10 uM concentration
Mus musculus [12] = test: Antinociceptive effect was determined by mouse hot plate assay after sc administration of the compound; type: functional; procedure, shortened: as §3

Mu-type opioid receptor (Mus musculus), sequence (P42866 whole entry): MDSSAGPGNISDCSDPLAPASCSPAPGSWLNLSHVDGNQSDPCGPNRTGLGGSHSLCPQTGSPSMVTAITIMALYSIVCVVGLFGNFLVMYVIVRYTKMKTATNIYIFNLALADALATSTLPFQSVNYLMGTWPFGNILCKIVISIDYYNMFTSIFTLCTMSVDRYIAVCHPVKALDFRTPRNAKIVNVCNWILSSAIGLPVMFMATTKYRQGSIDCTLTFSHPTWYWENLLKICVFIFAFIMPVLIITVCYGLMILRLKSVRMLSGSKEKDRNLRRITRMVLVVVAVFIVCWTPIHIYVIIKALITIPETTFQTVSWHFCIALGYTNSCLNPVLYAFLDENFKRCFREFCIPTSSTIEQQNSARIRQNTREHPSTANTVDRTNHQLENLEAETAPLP

IC50 (Neprilysin [2]): 0.002 µM
SMILES: O=C(O)CCC(=O)NC(Cc1ccccc1)C[C@@H](Cc1ccccc1)C(=O)O (stereo partly specified)

IC50 (Neprilysin [1]): 0.074 µM
SMILES: O=C(O)C(Cc1c[nH]c2ccccc12)NC(=O)[C@H](Cc1ccccc1)C[C@@H](Cc1ccccc1)C(=O)O (stereo partly specified)

IC50 (Neprilysin [1]): 0.004 µM
SMILES: O=C(O)CNC(=O)[C@H](Cc1ccccc1)C[C@@H](Cc1ccccc1)C(=O)O

IC50 (Neprilysin [1]): 0.005 µM
SMILES: O=C(O)C(CCc1ccccc1)NC(=O)[C@H](Cc1ccccc1)C[C@@H](Cc1ccccc1)C(=O)O (stereo partly specified)

IC50 (Neprilysin [1]): 0.029 µM
SMILES: O=C(O)C(Cc1ccccc1)NC(=O)[C@H](Cc1ccccc1)C[C@@H](Cc1ccccc1)C(=O)O (stereo partly specified)

IC50 (Neprilysin [1]): > 1 µM
SMILES: CCOC(=O)C(Cc1ccccc1)CC(Cc1ccccc1)C(=O)NCCC(=O)O (stereo unspecified)
ED200 (Mus musculus [6]): 16 µg | minimal effective dose (Mus musculus [4]): > 100 mg/kg | Reaction time (Mus musculus [7]): inactive

IC50 (Neprilysin [1]): 0.012 µM | inhibition (Opioid receptor): 15%
SMILES: O=C(NCc1ccc(O)c(O)c1)C(CS)Cc1ccccc1 (stereo unspecified)
ED50 (Mus musculus [8]): 5 mg/kg | ED200 (Mus musculus [9]): 15 mg/kg

IC50 (Neprilysin [1]): 1 µM
SMILES: O=C(O)CCNC(=O)C(CCc1ccccc1)CC(CCc1ccccc1)C(=O)O (stereo unspecified)

IC50 (Neprilysin [1]): 1 µM
SMILES: O=C(O)C(Cc1ccccc1)CC(Cc1ccccc1)C(=O)NCCCO (stereo unspecified)

IC50 (Neprilysin [1]): 1 µM
SMILES: O=C(O)CCNC(=O)C(CC1CCCCC1)CC(CC1CCCCC1)C(=O)O (stereo unspecified)

IC50 (Neprilysin [1]): > 1 µM
SMILES: N#CCCNC(=O)C(Cc1ccccc1)CC(Cc1ccccc1)C(=O)O (stereo unspecified)

IC50 (Neprilysin [2]): 0.062 µM
SMILES: O=C(O)CC(=O)NC(Cc1ccccc1)CC(Cc1ccccc1)C(=O)O (stereo unspecified)

Continued, molecule first:

SMILES: O=C(O)C(COCc1ccccc1)NC(=O)[C@H](Cc1ccccc1)C[C@@H](Cc1ccccc1)C(=O)O (stereo partly specified)
IC50 (Neprilysin [1]): 0.006 µM

SMILES: O=C(O)CCCC(=O)NC(Cc1ccccc1)CC(Cc1ccccc1)C(=O)O (stereo unspecified)
IC50 (Neprilysin [2]): 0.012 µM

SMILES: O=C(O)CCNC(=O)[C@@H](Cc1ccccc1)C[C@H](Cc1ccccc1)C(=O)O
IC50 (Neprilysin [1]): > 1 µM

SMILES: CC(C)C[C@H](NP(=O)(O)O[C@@H]1O[C@@H](C)[C@H](O)[C@@H](O)[C@H]1O)C(=O)N[C@@H](Cc1c[nH]c2ccccc12)C(=O)O [PHOSPHORAMIDON]
IC50 (Neprilysin [2]): 0.0004 µM | IC50 (Neprilysin [1]): 0.0006 µM

SMILES: O=C(O)C(CSCc1ccccc1)NC(=O)[C@H](Cc1ccccc1)C[C@@H](Cc1ccccc1)C(=O)O (stereo partly specified)
IC50 (Neprilysin [1]): 0.004 µM

SMILES: CC1(C)O[C@H]2[C@H](COC(=O)CCNC(=O)[C@H](Cc3ccccc3)C[C@@H](Cc3ccccc3)C(=O)O)OC(=O)[C@H]2O1
Reaction time (Mus musculus [3]): 9.8 s | minimal effective dose (Mus musculus [4]): > 30 mg/kg

SMILES: O=C(O)c1cc(NC(=O)[C@H](Cc2ccccc2)C[C@@H](Cc2ccccc2)C(=O)O)ccc1O
IC50 (Neprilysin [1]): 0.038 µM

SMILES: CC1(C)O[C@@H]2O[C@@H](COC(=O)CCNC(=O)[C@H](Cc3ccccc3)C[C@@H](Cc3ccccc3)C(=O)[O-])[C@H]3OC(C)(C)O[C@H]3[C@@H]2O1.[Na+]
Reaction time (Mus musculus [3]): 8.1 s | minimal effective dose (Mus musculus [4]): > 30 mg/kg

SMILES: O=C(O)CCCNC(=O)[C@H](Cc1ccccc1)C[C@@H](Cc1ccccc1)C(=O)O
IC50 (Neprilysin [5]): 0.0014 µM

SMILES: O=C(O)CCNC(=O)C(Cc1ccccc1)CC(Cc1ccccc1)C(=O)O (stereo unspecified)
IC50 (Neprilysin [1]): 0.018 µM

SMILES: O=C(O)c1ccccc1NC(=O)C(Cc1ccccc1)CC(Cc1ccccc1)C(=O)O (stereo unspecified)
IC50 (Neprilysin [1]): 1 µM

SMILES: O=C(O)CCNC(=O)[C@H](Cc1ccccc1)C[C@@H](Cc1ccccc1)C(=O)OC1OC(=O)c2ccccc21 (stereo partly specified)
minimal effective dose (Mus musculus [4]): 30 mg/kg

SMILES: O=C(O)Cc1ccccc1NC(=O)[C@H](Cc1ccccc1)C[C@@H](Cc1ccccc1)C(=O)O
IC50 (Neprilysin [1]): 0.025 µM

SMILES: O=C(O)c1cccc(NC(=O)[C@@H](Cc2ccccc2)C[C@H](Cc2ccccc2)C(=O)O)c1
IC50 (Neprilysin [1]): 0.09 µM

SMILES: O=C(O)CCCNC(=O)C(Cc1ccccc1)CC(Cc1ccccc1)C(=O)O (stereo unspecified)
IC50 (Neprilysin [2]): 0.057 µM

SMILES: O=C(O)CCC(=O)NC(Cc1ccccc1)CC(Cc1ccccc1)C(=O)O (stereo unspecified)
IC50 (Neprilysin [1]): 0.009 µM

SMILES: CC(C)CC(NC(=O)[C@H](Cc1ccccc1)C[C@@H](Cc1ccccc1)C(=O)O)C(=O)O (stereo partly specified)
IC50 (Neprilysin [1]): 0.04 µM

SMILES: COc1cc(CNC(=O)C(CS)Cc2ccccc2)ccc1O (stereo unspecified)
inhibition [10]: inactive | IC50 (Neprilysin [5]): 0.009 µM | ED50 (Mus musculus [8]; sc): 5.5 mg/kg | ED200 (Mus musculus [9]): 6 mg/kg | inhibition [11]: 30%

SMILES: O=C(O)c1ccc(NC(=O)[C@@H](Cc2ccccc2)C[C@H](Cc2ccccc2)C(=O)O)cc1
IC50 (Neprilysin [1]): 0.8 µM

SMILES: O=C([O-])[C@H](Cc1ccccc1)C[C@@H](Cc1ccccc1)C(=O)NCc1ccc(O)c(O)c1.[Na+]
IC50 (Neprilysin [1]): 0.02 µM | ED200 (Mus musculus [12]): >100 mg/kg
